Measurements reported in ChEMBL document CHEMBL3227959, “2'-O-Acyl-6-thioinosine cyclic 3',5'-phosphates as prodrugs of thioinosinic acid” (J Med Chem, 1979).
pEC50: −log10 of the molar value. Calls of active or inactive are those of the source. The rule behind the calls is not given here.

Experiments:
S49 [1] = experiment: Cytotoxicity against wild type mouse S49 cells assessed as growth inhibition after 72 hrs by trypan blue exclusion assay; format: functional, cell-based; conditions: S49, 72 h
How it was run: (§1)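 S49 mouse T-lymphoma cells, pre-grown 24 h to keep growth exponential and asynchronous, were plated at 10^5 cells/mL in complete Dulbecco's modified Eagle medium. Agents were added in 30 mM NaHCO3. After 72 h at 37 °C, cells were counted by Coulter counter. Initial density was subtracted and growth expressed as a fraction of drug-free wells. EC50 was read from the percent-inhibition versus concentration plot, reported as mean ± SE. Trypan blue was used to check cytolysis.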

S49 [2] = experiment: Cytotoxicity against HGPRTase-deficient mouse S49 cells assessed as growth inhibition after 72 hrs by trypan blue exclusion assay; format: functional, cell-based; conditions: S49, 72 h; how it was run: as §1
S49 [3] = experiment: Cytotoxicity against HGPRTase-, protein kinase- and phosphodiesterase-deficient mouse S49 cells assessed as growth inhibition; format: functional, cell-based; how it was run: as §1
[4] = Drug degradation in Eagle's medium containing 10 % heat-inactivated horse serum assessed as parent compound after 3 days by reverse-phase liquid chromatography; format: physicochemical; conditions: read-out: Stability
How it was run: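 Agent at 0.5 mM was incubated without cells for 3 days at 37 °C in Dulbecco's modified Eagle medium with 10% heat-inactivated horse serum. Aliquots were diluted 5:1 with methanol, filtered (0.45 μm), and analysed by reverse-phase C18 LC.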

S49 [5] = experiment: Cytotoxicity against HGPRTase-deficient mouse S49 cells assessed as growth inhibition in presence of theophylline
S49 [6] = experiment: Cytotoxicity against HGPRTase-deficient mouse S49 cells assessed as growth inhibition in presence of 4-(3-butoxy-4-methoxybenzyl)-2-imidazolone
S49 [7] = experiment: Cytotoxicity against HGPRTase-deficient mouse S49 cells assessed as growth inhibition at 500 uM after 20 to 49 hrs by time-course study in presence of theophylline; format: functional, cell-based
How it was run: (§2)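 Growth of HGPRTase-deficient S49 cells was followed over time with 0.5 mM agent, compared with drug-free cultures. The cAMP comparator was given with 0.2 mM theophylline.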

S49 [8] = experiment: Cytotoxicity against HGPRTase-deficient mouse S49 cells assessed as growth inhibition at 500 uM after 20 to 49 hrs by time-course study; format: functional, cell-based; how it was run: as §2
S49 [9] = experiment: Cytotoxicity against HGPRTase-deficient mouse S49 cells assessed as growth inhibition at 1000 uM after 72 hrs by trypan blue exclusion assay; format: functional, cell-based; how it was run: as §1
S49 [10] = experiment: Cytotoxicity against HGPRTase- and protein kinase-deficient mouse S49 cells assessed as growth inhibition; format: functional, cell-based; how it was run: as §1
S49 [11] = experiment: Cytotoxicity against wild type mouse S49 cells assessed as growth inhibition at 200 uM after 72 hrs by trypan blue exclusion assay; format: functional; conditions: S49, 72 h, read-out: GI; how it was run: as §1
S49 [12] = experiment: Cytotoxicity against HGPRTase- and protein kinase-deficient mouse S49 cells assessed as growth inhibition at 1 mM; format: functional, cell-based; how it was run: as §1
S49 [13] = experiment: Cytotoxicity against wild type mouse S49 cells assessed as growth inhibition after 24 hrs by time-course study; format: functional, cell-based
S49 [14] = experiment: Cytotoxicity against HGPRTase-deficient mouse S49 cells assessed as growth inhibition at 100 uM after 72 hrs by trypan blue exclusion assay; format: functional, cell-based; how it was run: as §1

| Structure (SMILES) | pEC50 (S49 [1]) | pEC50 (S49 [2]) | other results |
| --- | --- | --- | --- |
| OC[C@H]1O[C@@H](n2cnc3c(S)ncnc32)[C@H](O)[C@@H]1O [THIOINOSINE] | 6.60 | 3.40 |  |
| CCCCCCCCCCCCCCCC(=O)O [PALMITIC ACID] |  | 3.30 |  |
| CCCCCC(=O)O[C@@H]1[C@@H]2OP(=O)(O)OC[C@H]2O[C@H]1n1cnc2c(=S)[nH]cnc21 | 5.00 | 3.68 |  |
| CC(C)C(=O)O[C@@H]1[C@@H]2OP(=O)(O)OC[C@H]2O[C@H]1n1cnc2c(=S)[nH]cnc21 | 4.64 | 3.32 |  |
| CCCCCCCCCCCCCCCC(=O)O[C@@H]1[C@@H]2OP(=O)(O)OC[C@H]2O[C@H]1n1cnc2c(=S)[nH]cnc21 | 5.22 | 4.19 | growth inhibition (GI) (S49 [3]): Active; remaining at 72 h [4]: 20%; growth inhibition (GI) (S49 [5]): Active; growth inhibition (GI) (S49 [6]): Active |
| CCCCCCCCCCCC(=O)O[C@@H]1[C@@H]2OP(=O)(O)OC[C@H]2O[C@H]1n1cnc2c(=S)[nH]cnc21 | 5.00 | 3.96 |  |
| CCCC(=O)Nc1ncnc2c1ncn2[C@@H]1O[C@@H]2COP(=O)(O)O[C@H]2[C@H]1OC(=O)CCC |  |  | growth inhibition (GI) (S49 [7]): Active; growth inhibition (GI) (S49 [8]): Active |
| CC(C)C(=O)O |  |  | growth inhibition (GI) (S49 [9]): inactive |
| CCCC(=O)O[C@@H]1[C@@H]2OP(=O)(O)OC[C@H]2O[C@H]1n1cnc2c(=S)[nH]cnc21 | 3.86 | 3.37 | pEC50 (S49 [10]): 3.60 |
| O=P1(O)OC[C@H]2O[C@@H](n3cnc4c(=S)[nH]cnc43)[C@H](O)[C@@H]2O1 | 3.70 | < 3.00 | inhibition of growth at 200 µM (S49 [11]): 40% |
| CCCC(=O)O[C@@H]1[C@@H]2OP(=O)(O)OC[C@H]2O[C@H]1n1cnc2c(N)ncnc21 |  |  | growth inhibition (GI) (S49 [12]): inactive |
| Sc1ncnc2nc[nH]c12 [MERCAPTOPURINE ANHYDROUS] | 5.10 | < 3.00 | growth inhibition (GI) (S49 [13]): Active |
| CCCCCCCCCCCC(=O)O |  |  | growth inhibition (GI) (S49 [14]): inactive |
| CCCCCC(=O)O [HEXANOATE] |  | < 3.00 |  |
| CCCCCCCCCCCCCCCCCCCCCC(=O)O[C@@H]1[C@@H]2OP(=O)(O)OC[C@H]2O[C@H]1n1cnc2c(=S)[nH]cnc21 |  | 3.92 |  |
| CC(=O)O[C@@H]1[C@@H]2OP(=O)(O)OC[C@H]2O[C@H]1n1cnc2c(=S)[nH]cnc21 | 3.68 | 3.18 |  |
| CC(C)(C)C(=O)O[C@@H]1[C@@H]2OP(=O)(O)OC[C@H]2O[C@H]1n1cnc2c(=S)[nH]cnc21 | 4.48 | 3.63 |  |
